Usually IC50 stands for the concentration that gives 50% inhibition. Lower therefore signals greater potency. In general, ΔTm refers to the change in melting temperature against a reference sample. A word on the EC50: it is the concentration at which the effect is half-maximal.

Series [1] addresses T1, Bromodomain testis-specific protein (Homo sapiens, UniProt Q58F21). The series can be described thus: Binding affinity to human partial length BRDT BD2 (K250 to E382 residues) expressed in bacterial expression system using H4K5acIC8acK12acK16ac-biotinylated peptide as substrate preincubated for 30 mins followed by substrate addition by AlphaScreen assay. In a few lines:
(§1)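 AlphaScreen. Biotinylated H4K5acK8acK12acK16ac peptide added at equal concentration to protein for 30 min. Donor and acceptor beads (25 µg/mL each) added, ≥1 h in the dark. Triplicate, curve-fitted, SEM.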
(Bead proximity is the source of the signal in Alpha formats.)

The target of series [2] is T2, Bromodomain-containing protein 2 (Homo sapiens, UniProt P25440). As to the kind of experiment: Binding affinity to human partial length BRD2 BD2 (E348 to D455 residues) expressed in bacterial expression system assessed as change in melting temperature at 50 uM at 20 to 85 degreeC by SYPRO orange staining based thermal shift assay. The essentials:
(§2)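 DSF thermal shift. 10 µM BD in 50 mM HEPES, 500 mM NaCl pH 7.5, with 50 µM compound or DMSO-matched control and 1:1000 Sypro Orange (ex 465/em 590 nm). Ramp 20–85 °C at 0.03 °C/s. Tm taken as the midpoint between fluorescence max and min. At least three independent experiments, SEM in °C.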
Target sequence in this assay (P25440 whole entry, looked up, the tested form may be a part): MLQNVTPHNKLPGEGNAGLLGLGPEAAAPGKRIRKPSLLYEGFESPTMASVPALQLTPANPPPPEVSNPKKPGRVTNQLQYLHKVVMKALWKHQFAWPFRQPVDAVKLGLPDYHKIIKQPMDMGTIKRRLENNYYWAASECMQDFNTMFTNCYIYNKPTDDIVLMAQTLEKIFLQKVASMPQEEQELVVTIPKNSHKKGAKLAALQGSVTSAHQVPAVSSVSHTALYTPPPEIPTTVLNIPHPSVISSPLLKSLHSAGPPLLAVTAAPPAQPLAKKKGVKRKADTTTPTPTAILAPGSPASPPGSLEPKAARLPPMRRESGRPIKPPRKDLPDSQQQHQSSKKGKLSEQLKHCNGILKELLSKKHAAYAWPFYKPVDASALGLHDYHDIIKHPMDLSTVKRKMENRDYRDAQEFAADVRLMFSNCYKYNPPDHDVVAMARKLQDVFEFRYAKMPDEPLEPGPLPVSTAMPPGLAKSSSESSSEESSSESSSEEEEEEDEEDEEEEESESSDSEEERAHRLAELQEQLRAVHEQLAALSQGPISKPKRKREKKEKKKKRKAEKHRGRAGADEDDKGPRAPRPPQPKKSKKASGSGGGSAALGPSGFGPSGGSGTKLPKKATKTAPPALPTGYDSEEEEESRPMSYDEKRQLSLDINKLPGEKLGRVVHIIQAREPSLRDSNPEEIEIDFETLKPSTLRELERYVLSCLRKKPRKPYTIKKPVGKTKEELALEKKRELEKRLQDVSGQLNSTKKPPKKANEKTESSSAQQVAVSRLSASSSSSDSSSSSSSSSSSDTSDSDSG

For series [3], the target named is T2, Bromodomain-containing protein 2. As to the kind of experiment: Binding affinity to human partial length BRD2 BD1 (K71 to N194 residues) expressed in bacterial expression system assessed as change in melting temperature at 50 uM at 20 to 85 degreeC by SYPRO orange staining based thermal shift assay. In a few lines: as §2
Target sequence in this assay (P25440 whole entry, looked up, the tested form may be a part): as above
For series [4], the target named is T3, Bromodomain-containing protein 3 (Homo sapiens, UniProt Q15059). The series can be described thus: Binding affinity to human partial length BRD3 BD2 (G306 to P416 residues) expressed in bacterial expression system assessed as change in melting temperature at 50 uM at 20 to 85 degreeC by SYPRO orange staining based thermal shift assay. The essentials: as §2
Target sequence in this assay (Q15059 2-726 limits assumed): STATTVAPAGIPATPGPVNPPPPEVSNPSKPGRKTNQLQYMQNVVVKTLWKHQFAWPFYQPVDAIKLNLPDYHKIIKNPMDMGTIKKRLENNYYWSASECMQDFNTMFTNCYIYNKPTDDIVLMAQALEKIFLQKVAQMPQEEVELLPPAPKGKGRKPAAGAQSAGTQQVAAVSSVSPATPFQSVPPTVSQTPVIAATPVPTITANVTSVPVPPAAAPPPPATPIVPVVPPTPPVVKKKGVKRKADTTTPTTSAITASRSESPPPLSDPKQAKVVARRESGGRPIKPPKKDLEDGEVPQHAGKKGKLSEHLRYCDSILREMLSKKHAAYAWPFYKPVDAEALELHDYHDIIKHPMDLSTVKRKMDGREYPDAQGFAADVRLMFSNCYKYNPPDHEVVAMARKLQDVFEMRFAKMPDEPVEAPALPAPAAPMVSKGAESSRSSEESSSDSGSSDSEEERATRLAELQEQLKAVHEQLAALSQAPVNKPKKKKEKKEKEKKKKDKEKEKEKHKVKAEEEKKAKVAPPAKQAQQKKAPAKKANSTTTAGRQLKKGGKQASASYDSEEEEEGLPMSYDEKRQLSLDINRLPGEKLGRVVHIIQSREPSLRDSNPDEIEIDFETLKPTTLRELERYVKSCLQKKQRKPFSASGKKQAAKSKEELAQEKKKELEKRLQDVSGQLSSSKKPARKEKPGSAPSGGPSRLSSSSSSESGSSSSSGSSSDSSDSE

Series [5] has as its target T1, Bromodomain testis-specific protein. The series can be described thus: Binding affinity to human partial length BRDT BD1 (N21 to E137 residues) expressed in bacterial expression system using H4K5acIC8acK12acK16ac-biotinylated peptide as substrate preincubated for 30 mins followed by substrate addition by AlphaScreen assay. In a few lines:
as §1

Series [6] concerns the target T2, Bromodomain-containing protein 2. The series can be described thus: Binding affinity to human partial length BRD2 BD1 (K71 to N194 residues) expressed in bacterial expression system using H4K5acIC8acK12acK16ac-biotinylated peptide as substrate preincubated for 30 mins followed by substrate addition by AlphaScreen assay. In a few lines: as §1
Target sequence in this assay (P25440 whole entry, the tested form may be a part): as the sequence (P25440 whole entry, looked up, the tested form may be a part) above
Series [7] addresses T3, Bromodomain-containing protein 3. The series can be described thus: Binding affinity to human partial length BRD3 BD1 (P24 to E144 residues) expressed in bacterial expression system using H4K5acIC8acK12acK16ac-biotinylated peptide as substrate preincubated for 30 mins followed by substrate addition by AlphaScreen assay. In a few lines:
as §1
Target sequence in this assay (Q15059 whole entry, the tested form may be a part): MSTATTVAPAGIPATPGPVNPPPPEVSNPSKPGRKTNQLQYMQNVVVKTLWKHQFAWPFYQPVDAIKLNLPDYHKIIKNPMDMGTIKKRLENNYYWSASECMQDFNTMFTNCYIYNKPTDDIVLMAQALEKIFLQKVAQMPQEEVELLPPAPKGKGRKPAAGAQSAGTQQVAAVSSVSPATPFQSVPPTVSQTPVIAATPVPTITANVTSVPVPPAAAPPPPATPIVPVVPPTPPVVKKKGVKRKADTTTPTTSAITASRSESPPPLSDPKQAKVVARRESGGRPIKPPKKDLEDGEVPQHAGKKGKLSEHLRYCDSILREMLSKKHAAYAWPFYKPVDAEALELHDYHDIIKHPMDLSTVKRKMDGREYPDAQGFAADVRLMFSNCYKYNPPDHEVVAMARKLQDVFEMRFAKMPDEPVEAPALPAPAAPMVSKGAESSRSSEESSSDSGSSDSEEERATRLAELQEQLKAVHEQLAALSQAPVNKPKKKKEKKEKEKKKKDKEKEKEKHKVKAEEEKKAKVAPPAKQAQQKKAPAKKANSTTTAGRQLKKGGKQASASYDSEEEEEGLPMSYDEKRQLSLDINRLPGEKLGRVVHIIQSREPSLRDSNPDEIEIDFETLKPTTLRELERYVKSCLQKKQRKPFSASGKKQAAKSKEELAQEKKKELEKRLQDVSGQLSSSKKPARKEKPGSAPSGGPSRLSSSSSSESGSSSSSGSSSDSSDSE

The target is the same in series [8]. The series can be described thus: Binding affinity to human partial length BRD3 BD2 (G306 to P416 residues) expressed in bacterial expression system using H4K5acIC8acK12acK16ac-biotinylated peptide as substrate preincubated for 30 mins followed by substrate addition by AlphaScreen assay. The essentials: as §1
Target sequence in this assay (Q15059 whole entry, the tested form may be a part): as above
The target in series [9] is T4, Bromodomain-containing protein 4 (Homo sapiens, UniProt O60885). As to the kind of experiment: Binding affinity to human partial length BRD4 BD2 (K333 to E460 residues) expressed in bacterial expression system using H4K5acIC8acK12acK16ac-biotinylated peptide as substrate preincubated for 30 mins followed by substrate addition by AlphaScreen assay.
Series [10] deals with VCaP. The series can be described thus: Antiproliferative activity against AR-positive human VCaP cells assessed as reduction in cell viability measured after 72 hrs by MTS assay. It is filed as functional, cell-based. The essentials:
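VCaP cells in 96-well plates, compound serially diluted in DMSO and run in triplicate wells for 72 h. MTS reagent added for 2 h, absorbance read at 490 nm. % cytotoxicity = (A_medium − A_treatment)/A_medium × 100. EC50 and SD taken from dose-response curves, at least three independent experiments.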
Background: Tetrazolium assays rely on reduction of a dye to a coloured formazan, in cell work by metabolically active cells.

Series [11] concerns LNCaP. The series can be described thus: Antiproliferative activity against androgen-sensitive human LNCaP cells assessed as reduction in cell viability measured after 72 hrs by MTS assay. It is filed as functional, cell-based. The essentials: (§3)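 MTS viability assay run in triplicate wells. Serial dilutions in DMSO were given, with DMSO as negative control and doxorubicin as positive control, and incubated 72 h. MTS reagent was added for 2 h and absorbance read at 490 nm. % cytotoxicity = (A_medium − A_treatment)/A_medium × 100. EC50 ± SD was taken from dose-response curves of at least three independent experiments.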

Series [12] has as its system PC-3. The series can be described thus: Antiproliferative activity against androgen-insensitive human PC-3 cells assessed as reduction in cell viability measured after 72 hrs by MTS assay. Particulars: PC-3, 72 h. It is filed as functional, cell-based. The essentials:
as §3

A short description of series [13]: Cytotoxicity against HFF cells assessed as reduction in cell viability measured after 72 hrs by MTS assay. It is filed as toxicity, cell-based. The following applies: human. In a few lines: as §3
For series [14], the system named is VCaP. The series can be described thus: Downregulation of BRD2 mRNA levels in human VCaP cells at 25 to 2500 nM incubated for 24 hrs by qRT-PCR analysis. It is filed as functional, cell-based. The following applies: dose 25-2500 nM. In a few lines: (§4)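 VCaP cells grown to 50% confluence, then treated with compound or DMSO (Methods state 16 h, legend states 24 h). Total RNA isolated, cDNA made from 1 µg RNA, SYBR Green qPCR run in triplicate. Expression by ΔΔCt, normalised to GAPDH. Three independent experiments, SEM.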
For orientation: In qPCR the cycle at which signal appears reflects the starting amount.

In series [15] the test system is VCaP. As to the kind of experiment: Downregulation of BRD4 mRNA levels in human VCaP cells at 25 to 2500 nM incubated for 24 hrs by qRT-PCR analysis. It is filed as functional, cell-based. Particulars: dose 25-2500 nM. In a few lines:
as §4

Series [16] concerns VCaP. The series can be described thus: Downregulation of PSA […] expression in human VCaP cells incubated for 24 hrs by qRT-PCR analysis. It is filed as functional, cell-based. The following applies: dose 25-2500 nM. In a few lines:
as §4

Series [17] has as its target T4, Bromodomain-containing protein 4. As to the kind of experiment: Induction of BRD4 degradation in human MDA-MB-231 cells at 0.025 to 2.5 uM incubated for 24 hrs by qRT-PCR analysis. It is filed as cell-based. The following applies: dose 0.025-2.5 µM. The essentials:
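MDA-MB-231 cells treated for 24 h at doses rising tenfold from 25 nM to 2.5 µM. Gene expression measured by qRT-PCR. SEM, n = 3.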

Series [18] has as its target T2, Bromodomain-containing protein 2. As to the kind of experiment: Induction of BRD2 degradation in human MDA-MB-231 cells assessed as decrease in BET half life at 10 uM incubated for 8 hrs in presence of cycloheximide by immunoblotting analysis. It is filed as cell-based. In a few lines: (§5)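 MDA-MB-231 time-course. Cells given 50 µg/mL cycloheximide plus DMSO, or 50 µg/mL cycloheximide plus 10 µM compound. RIPA lysates immunoblotted for BRD2, BRD3 and BRD4 with GAPDH as control.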
Target sequence in this assay (P25440 whole entry, looked up, the tested form may be a part): as the sequence (P25440 whole entry, looked up, the tested form may be a part) above

Series [19] addresses T3, Bromodomain-containing protein 3. As to the kind of experiment: Induction of BRD3 degradation in human MDA-MB-231 cells assessed as decrease in BET half life at 10 uM incubated for 8 hrs in presence of cycloheximide by immunoblotting analysis. It is filed as cell-based. In a few lines: as §5
Target sequence in this assay (Q15059 2-726 limits assumed): as the sequence (Q15059 2-726 limits assumed) above
Series [20] concerns the target T4, Bromodomain-containing protein 4. The series can be described thus: Induction of BRD4 degradation in human MDA-MB-231 cells at 10 uM by immunoblotting analysis. It is filed as cell-based. The following applies: time 8.0 hrs.
For series [21] the target is unchanged. The series can be described thus: Induction of BRD4 degradation in human MDA-MB-231 cells at 10 uM incubated for 8 hrs in presence of MG132 by immunoblotting analysis. It is filed as cell-based.
For series [22] the target is unchanged. The following applies: dose 50.0 µM.
Series [23] relates to DU-145. As to the kind of experiment: Antiproliferative activity against AR-negative human DU-145 cells assessed as reduction in cell viability measured after 72 hrs by MTS assay. The following applies: DU-145, 72 h.

The source made the active and inactive calls. The rule behind the calls is not given here. Where only a bound is given, the exact number is not on record here.

Turning to `CC(=O)OC[C@]12CC[C@H]3[C@@H](C[C@H]4O[C@]45CC=CC(=O)[C@]35C)[C@]1(O)CC[C@@]2(O)[C@@](C)(O)[C@H]1CC(C)=C(C)C(=O)O1`, the half-inhibitory concentration (IC50) in series [1] stood at 119 nM; in series [5] it was 403 nM; in series [6], 103 nM; in series [7] it was 7.11 nM; in series [8], 108 nM; in series [9] it was 142 nM. Also, the ΔTm in series [2] was 8.23 °C; in series [3] it was 10.4 °C; in [4] it was 7.45 °C; in [22], 11.8 °C. Also, the EC50 turned out to be 30.5 nM in series [10], 21.6 nM in series [11], 63 nM in [12] and 263 nM in series [23]. Besides, the EC50 at 72 h in series [13] was above 2000 nM. Also, the outcome in series [14], in series [15], in series [17] and in series [21] was inactive. Also, in series [16], the Activity result was “Dose-Dependent Effect”. Besides, the result in series [18], in [19] and in series [20] was Active.

Source of the values: ChEMBL document CHEMBL5316292 (J Med Chem, 2023).
